Experimental findings from ChEMBL document CHEMBL1157407, “Inhibitors of bacterial multidrug efflux pumps from the resin glycosides of Ipomoea murucoides” (2008) are described below.

What all share (type): functional
Test [1] has as its system Staphylococcus aureus. Kind of test: Antimicrobial activity against multidrug-resistant Staphylococcus aureus over expressing NorA MDR efflux pump. Put shortly: (§1)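 Broth microdilution MIC per NCCLS guidelines, at least in duplicate, in cation-adjusted Mueller-Hinton broth (20 mg/L Ca2+, 10 mg/L Mg2+). Strains grown on nutrient agar first. Inoculum 5×10^5 cfu prepared in 0.9% saline against a McFarland standard. Compounds dissolved in DMSO, 2-fold serial dilutions, final 1–512 µg/mL (DMSO ≤3.125% v/v). MIC taken as lowest concentration with no visible growth.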

Test [2] deals with Staphylococcus aureus. Nature of the test: Antimicrobial activity against Staphylococcus aureus ATCC 25923. The method in brief:
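Broth microdilution MIC per NCCLS guidelines, at least in duplicate. Inoculum 5×10^5 cfu prepared in 0.9% saline against a McFarland standard. Cation-adjusted Mueller-Hinton broth with 20 mg/L Ca2+ and 10 mg/L Mg2+. Compounds dissolved in DMSO, then 2-fold serial dilutions, final 1–512 μg/mL; DMSO at most 3.125% v/v. MIC is the lowest concentration giving no visible growth.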

The next test has as its system HEp-2. Kind of test: Cytotoxicity against human Hep2 cells after 72 hrs. As to conditions: HEp-2, 72 h, read-out: ED50 (the source's name). Put shortly:
(§2)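 Cells grown in RPMI 1640 with 10% fetal bovine serum at 37 °C, 5% CO2, humidified. Log-phase cells treated in triplicate with test samples at 0.16–20 μg/mL for 72 h. Growth read by the NCI sulforhodamine method. ED50 is the dose inhibiting 50% of control growth, estimated from a semilog plot of concentration against percentage of viable cells.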

Test [3] has as its system Staphylococcus aureus. Kind of test: Antimicrobial activity against methicillin-resistant Staphylococcus aureus XU212. The method in brief:
as §1

For test [4], the system named is Staphylococcus aureus. Nature of the test: Antimicrobial activity against epidemic methicillin-resistant Staphylococcus aureus 15 containing mecA gene. The method in brief:
as §1

For the next test, the system named is HeLa. Kind of test: Cytotoxicity against human HeLa cells after 72 hrs. The following applies: read-out: ED50 (the source's name). Put shortly:
as §2

A further test concerns KB. Kind of test: Cytotoxicity against human KB cells after 72 hrs. As to conditions: read-out: ED50 (the source's name). Put shortly:
as §2

In brackets after ≈: the same amount, converted by molar mass. Bounds are passed on as bounds.

With `CCCCC[C@H]1CCCCCCCCCC(=O)O[C@H]2[C@@H](O)[C@H](O[C@H]3[C@H](O1)O[C@H](C)[C@H](O)[C@@H]3O)O[C@@H](C)[C@@H]2O[C@@H]1O[C@@H](C)[C@H](O[C@@H]2O[C@@H](C)[C@H](OC(=O)[C@@H](C)CC)[C@@H](O)[C@H]2O)[C@@H](O[C@@H]2O[C@H](CO)[C@@H](O)[C@H](O)[C@H]2O)[C@H]1OC(=O)[C@@H](C)CC` [MURUCOIDIN V], the MIC (in general, the smallest concentration in the dilution series that meets the test's criterion for growth inhibition) against Staphylococcus aureus [1] is 64 µg/mL (≈ 54.7 µM); against Staphylococcus aureus [2], greater than 512 µg/mL; in the test on Staphylococcus aureus [3], 256 µg/mL (≈ 219 µM); against Staphylococcus aureus [4], 128 µg/mL (≈ 109 µM). Further, the EC50 in the test on HEp-2 was greater than 20 µg/mL; in the test with HeLa it was 13.2 µg/mL (≈ 11.3 µM); in the test with KB it was greater than 20 µg/mL.

Consider `CCCCCCCCCCCC(=O)O[C@H]1[C@H](O[C@@H]2[C@H]3OC(=O)CCCCCCCCC[C@H](CCCCC)O[C@@H]4O[C@H](C)[C@H](O)[C@H](O)[C@H]4O[C@H](O[C@H]2C)[C@@H]3O)O[C@@H](C)[C@H](O[C@@H]2O[C@@H](C)[C@H](OC(=O)[C@@H](C)CC)[C@@H](O)[C@H]2O)[C@H]1O[C@@H]1O[C@@H](C)[C@H](O)[C@@H](O)[C@H]1O` [PESCAPREIN III], for which the MIC against Staphylococcus aureus [1], against Staphylococcus aureus [2], in the test on Staphylococcus aureus [3] and against Staphylococcus aureus [4] was greater than 512 µg/mL in each case. In addition, the EC50 is 4.7 µg/mL (≈ 3.76 µM) in the test with HEp-2, greater than 20 µg/mL in the test on HeLa and 15.7 µg/mL (≈ 12.5 µM) in the test on KB.

On to `CCCCC[C@H]1CCCCCCCCCC(=O)O[C@H]2[C@H](O[C@H]3[C@H](O1)O[C@H](C)[C@H](O)[C@@H]3O)O[C@@H](C)[C@H](O[C@@H]1O[C@@H](C)[C@H](O[C@@H]3O[C@@H](C)[C@H](O)[C@@H](O)[C@H]3O)[C@@H](O[C@@H]3O[C@@H](C)[C@H](O)[C@@H](O)[C@H]3O)[C@H]1OC(=O)[C@@H](C)CC)[C@H]2O` [MURUCOIDIN I], for which the MIC against Staphylococcus aureus [1] is 32 µg/mL (≈ 29.9 µM); against Staphylococcus aureus [2] it was greater than 512 µg/mL; with Staphylococcus aureus [3] it was 512 µg/mL (≈ 479 µM); against Staphylococcus aureus [4], 256 µg/mL (≈ 239 µM). Also, the EC50 in the test on HEp-2, in the test with HeLa and with KB was greater than 20 µg/mL throughout.

For `CCCCC[C@H]1CCCCCCCCCC(=O)O[C@H]2[C@H](O[C@H]3[C@H](O1)O[C@H](C)[C@H](O)[C@@H]3O)O[C@@H](C)[C@H](O[C@@H]1O[C@@H](C)[C@H](O[C@@H]3O[C@@H](C)[C@H](OC(=O)C(C)C)[C@@H](O)[C@H]3O)[C@@H](O[C@@H]3O[C@@H](C)[C@H](O)[C@@H](O)[C@H]3O)[C@H]1OC(=O)[C@@H](C)CC)[C@H]2O` [MURUCOIDIN II], the MIC against Staphylococcus aureus [1], against Staphylococcus aureus [2], in the test on Staphylococcus aureus [3] and in the test on Staphylococcus aureus [4] was greater than 512 µg/mL throughout. Also, the values for the EC50 in the test on HEp-2, in the test with HeLa and in the test on KB were greater than 20 µg/mL, 16 µg/mL (≈ 14 µM) and greater than 20 µg/mL, respectively.

For `CCCCCCCCCCCC(=O)O[C@H]1[C@H](O[C@@H]2[C@H]3OC(=O)CCCCCCCCC[C@H](CCCCC)O[C@@H]4O[C@H](C)[C@H](O)[C@H](O)[C@H]4O[C@H](O[C@H]2C)[C@@H]3O)O[C@@H](C)[C@H](O[C@@H]2O[C@@H](C)[C@H](OC(=O)[C@@H](C)CC)[C@@H](O)[C@H]2O)[C@H]1O[C@@H]1O[C@H](CO)[C@@H](O)[C@H](O)[C@H]1O` [MURUCOIDIN XI], the MIC in the test with Staphylococcus aureus [1], in the test on Staphylococcus aureus [2], with Staphylococcus aureus [3] and with Staphylococcus aureus [4] was greater than 512 µg/mL in each case. The results for the EC50 in the test on HEp-2, with HeLa and in the test on KB were greater than 20 µg/mL, greater than 20 µg/mL and 12.1 µg/mL (≈ 9.55 µM), respectively.

Consider `CCCCC[C@H]1CCCCCCCCCC(=O)O[C@H]2[C@H](O)[C@@H](CO)O[C@@H](O[C@H]3[C@H](O1)O[C@H](C)[C@H](O)[C@@H]3O)[C@@H]2O[C@@H]1O[C@@H](C)[C@H](OC(=O)[C@@H](C)CC)[C@@H](O[C@@H]2O[C@@H](C)[C@H](O)[C@@H](O)[C@H]2O)[C@H]1OC(=O)[C@@H](C)CC` [TRICOLORIN A], for which the MIC with Staphylococcus aureus [1] was 8 µg/mL (≈ 7.82 µM); with Staphylococcus aureus [2], 16 µg/mL (≈ 15.6 µM); against Staphylococcus aureus [3], 8 µg/mL (≈ 7.82 µM); in the test on Staphylococcus aureus [4], 4 µg/mL (≈ 3.91 µM). Besides, the figures for the EC50 in the test on HEp-2, with HeLa and in the test on KB were 1.6 µg/mL (≈ 1.56 µM), 4.7 µg/mL (≈ 4.59 µM) and 1 µg/mL (≈ 0.977 µM), respectively.

Consider `CCCCC[C@H]1CCCCCCCCCC(=O)O[C@H]2[C@@H](O)[C@H](O[C@H]3[C@H](O1)O[C@H](C)[C@H](O)[C@@H]3O)O[C@@H](C)[C@@H]2O[C@@H]1O[C@@H](C)[C@H](O[C@@H]2O[C@@H](C)[C@H](OC(=O)C(C)C)[C@@H](O)[C@H]2O)[C@@H](O[C@@H]2O[C@@H](C)[C@H](O)[C@@H](O)[C@H]2O)[C@H]1OC(=O)[C@@H](C)CC` [MURUCOIDIN IX], for which the MIC against Staphylococcus aureus [1], in the test on Staphylococcus aureus [2], in the test with Staphylococcus aureus [3] and with Staphylococcus aureus [4] was greater than 512 µg/mL throughout. For the same compound, the EC50 in the test on HEp-2 is 10.2 µg/mL (≈ 8.95 µM); with HeLa, 12.4 µg/mL (≈ 10.9 µM); with KB it was greater than 20 µg/mL.

With `CCCCC[C@H]1CCCCCCCCCC(=O)O[C@H]2[C@H](O[C@H]3[C@H](O1)O[C@H](CO)[C@@H](O)[C@@H]3O)O[C@@H](C)[C@H](O[C@@H]1O[C@@H](C)[C@H](O[C@@H]3O[C@@H](C)[C@H](OC(=O)[C@@H](C)CC)[C@@H](O)[C@H]3O)[C@@H](O[C@@H]3O[C@@H](C)[C@H](O)[C@@H](O)[C@H]3O)[C@H]1OC(=O)[C@@H](C)CC)[C@H]2O` [MURUCOIDIN VIII], the MIC in the test with Staphylococcus aureus [1], with Staphylococcus aureus [2], with Staphylococcus aureus [3] and in the test on Staphylococcus aureus [4] was greater than 512 µg/mL each time. In addition, the EC50 was found to be 14.2 µg/mL (≈ 12.1 µM) in the test on HEp-2, 16.4 µg/mL (≈ 14 µM) with HeLa and 17.9 µg/mL (≈ 15.3 µM) with KB.

Take `CCCCC[C@H]1CCCCCCCCCC(=O)O[C@H]2[C@H](O[C@H]3[C@H](O1)O[C@H](CO)[C@@H](O)[C@@H]3O)O[C@@H](C)[C@H](O[C@@H]1O[C@@H](C)[C@H](O[C@@H]3O[C@@H](C)[C@H](OC(=O)C(C)C)[C@@H](O)[C@H]3O)[C@@H](O[C@@H]3O[C@@H](C)[C@H](O)[C@@H](O)[C@H]3O)[C@H]1OC(=O)[C@@H](C)CC)[C@H]2O` [MURUCOIDIN VII]: the MIC in the test on Staphylococcus aureus [1] is 32 µg/mL (≈ 27.7 µM); in the test with Staphylococcus aureus [2], greater than 512 µg/mL; in the test on Staphylococcus aureus [3], 512 µg/mL (≈ 443 µM); with Staphylococcus aureus [4], 256 µg/mL (≈ 222 µM). Also, the EC50 in the test with HEp-2, in the test with HeLa and with KB was greater than 20 µg/mL throughout.

Consider `CCCCC[C@H]1CCCCCCCCCC(=O)O[C@H]2[C@@H](O)[C@H](O[C@H]3[C@H](O1)O[C@H](C)[C@H](O)[C@@H]3O)O[C@@H](C)[C@@H]2O[C@@H]1O[C@@H](C)[C@H](O[C@@H]2O[C@@H](C)[C@H](OC(=O)[C@@H](C)CC)[C@@H](O)[C@H]2O)[C@@H](O[C@@H]2O[C@@H](C)[C@H](O)[C@@H](O)[C@H]2O)[C@H]1OC(=O)[C@@H](C)CC` [STOLONIFERIN I], for which the MIC was 64 µg/mL (≈ 55.5 µM) in the test on Staphylococcus aureus [1], greater than 512 µg/mL in the test on Staphylococcus aureus [2], 256 µg/mL (≈ 222 µM) in the test with Staphylococcus aureus [3] and 512 µg/mL (≈ 444 µM) against Staphylococcus aureus [4]. The EC50 in the test on HEp-2, in the test on HeLa and with KB was greater than 20 µg/mL each time.

As to `C/C=C(\C)C(=O)O[C@H]1[C@H](O)[C@@H](O)[C@H](O[C@@H]2[C@H]3OC(=O)CCCCCCCCC[C@H](CCCCC)O[C@@H]4O[C@H](C)[C@@H](O)[C@H](O)[C@H]4O[C@@H]4O[C@H](CO)[C@@H](OC(=O)[C@H](C)[C@@H](C)O)[C@H](O)[C@H]4O[C@H](O[C@H]2C)[C@@H]3OC(=O)[C@@H](C)CC)O[C@@H]1C` [ORIZABIN IX], the MIC is 512 µg/mL (≈ 457 µM) against Staphylococcus aureus [1], greater than 512 µg/mL with Staphylococcus aureus [2], 256 µg/mL (≈ 228 µM) with Staphylococcus aureus [3] and 256 µg/mL (≈ 228 µM) with Staphylococcus aureus [4]. The EC50 in the test with HEp-2, in the test on HeLa and in the test with KB was greater than 20 µg/mL each time.

In the case of `CCCCCCCCCCCC(=O)O[C@H]1[C@H](O[C@@H]2[C@H]3OC(=O)CCCCCCCCC[C@H](CCCCC)O[C@@H]4O[C@H](CO)[C@@H](O)[C@H](O)[C@H]4O[C@H](O[C@H]2C)[C@@H]3O)O[C@@H](C)[C@H](O[C@@H]2O[C@@H](C)[C@H](OC(=O)[C@@H](C)CC)[C@@H](O)[C@H]2O)[C@H]1O[C@@H]1O[C@@H](C)[C@H](O)[C@@H](O)[C@H]1O` [MURUCOIDIN VI], the MIC is 32 µg/mL (≈ 25.2 µM) in the test with Staphylococcus aureus [1], greater than 512 µg/mL with Staphylococcus aureus [2], 512 µg/mL (≈ 404 µM) against Staphylococcus aureus [3] and 256 µg/mL (≈ 202 µM) in the test on Staphylococcus aureus [4]. For the same compound, the EC50 with HEp-2, in the test on HeLa and with KB was greater than 20 µg/mL in each case.
